Reference: ChEMBL document CHEMBL1155468, “Syntheses and evaluation of anticonvulsant profile and teratogenicity of novel amide derivatives of branched aliphatic carboxylic acids with 4-aminobenzensulfonamide” (J Med Chem, 2010)
Activity calls are given as the source filed them. The calls are words filed in the database; no cut-off is given here.

Columns and labels:
Mus musculus [1] = assay: Neurotoxicity in CF1 albino mouse assessed as motor impairment at 300 mg/kg, ip after 4 hrs; type: toxicity, organism-based; set-up: dose 300 mg/kg, route intraperitoneal; conditions: in vivo
Mus musculus [2] = assay: Neurotoxicity in CF1 albino mouse assessed as motor impairment at 100 mg/kg, ip after 0.5 hrs; type: toxicity, organism-based; set-up: dose 100 mg/kg, route intraperitoneal; conditions: in vivo
Rattus norvegicus [3] = assay: Anticonvulsant activity in Sprague-Dawley rat assessed as inhibition of maximal electroshock-induced seizures at 30 mg/kg, po after 1 hr
Mus musculus [4] = assay: Teratogenic effect in SWV mouse assessed as resorptions at 486 mg/kg, ip administered on morning of day 8 of gestation; type: toxicity, organism-based; set-up: dose 486 mg/kg, route intraperitoneal; conditions: in vivo
Summary of the method: (§1)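 SWV inbred mice: two-month-old nulligravid females mated overnight with males and checked for vaginal plugs next morning; gestation onset taken as 10 p.m. the previous night. On gestation day 8.5 each dam got one ip injection, 0.55–2.7 mmol/kg, in 25% aqueous Cremophor EL (vehicle controls dosed alike), 10 μL/g body weight. Litters and implants tallied; resorptions and live fetuses reported as counts with percentages.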

Mus musculus [5] = assay: Teratogenic effect in SWV mouse assessed as fetuses with neural tube deffects at 148 mg/kg, ip administered on morning of day 8 of gestation; type: toxicity, organism-based; set-up: dose 148 mg/kg, route intraperitoneal; conditions: in vivo
Summary of the method: (§2)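 Two-month-old nulligravid SWV females were mated overnight and checked for vaginal plugs the next morning; gestation onset was set at 10 p.m. the previous night. On gestation day 8.5, each dam received a single ip injection (0.55-2.7 mmol/kg range) or vehicle (25% aqueous Cremophor EL) at 10 μL/g body weight. Litters were scored for implants, resorptions, live and dead fetuses, and fetuses with neural tube defects.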

Mus musculus [6] = assay: Anticonvulsant activity in CF1 albino mouse assessed as inhibition of maximal electroshock-induced seizures at 300 mg/kg, ip after 0.5 hrs; type: functional, organism-based; set-up: dose 300 mg/kg
Summary of the method: (§3)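 Test compounds suspended in 0.5% methylcellulose and given ip to adult male CF no. 1 albino mice (18-25 g) at 0.01 mL/g body weight before maximal electroshock challenge.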

Mus musculus [7] = assay: Teratogenic effect in SWV mouse assessed as live fetuses at 294 mg/kg, ip administered on morning of day 8 of gestation; type: toxicity, organism-based; set-up: dose 294 mg/kg, route intraperitoneal; conditions: in vivo; summary of the method: as §2
Rattus norvegicus [8] = assay: Anticonvulsant activity in po dosed rat assessed as inhibition of maximal electroshock-induced seizures
Mus musculus [9] = assay: Teratogenic effect in SWV mouse assessed as live fetuses at 148 mg/kg, ip administered on morning of day 8 of gestation; type: toxicity, organism-based; set-up: dose 148 mg/kg, route intraperitoneal; conditions: in vivo; summary of the method: as §2
Mus musculus [10] = assay: Anticonvulsant activity in CF1 albino mouse assessed as inhibition of subcutaneous pentylenetetrazole-induced seizures at 30 mg/kg, ip after 4 hrs; type: functional, organism-based; set-up: dose 30 mg/kg
Summary of the method: (§4)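 Adult male CF no. 1 albino mice (18-25 g) dosed ip with compound suspended in 0.5% methylcellulose (0.01 mL/g). Convulsant: pentylenetetrazol dissolved in 0.9% saline as a 0.85% solution for mice, given subcutaneously.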

Mus musculus [11] = assay: Anticonvulsant activity in CF1 albino mouse assessed as inhibition of subcutaneous pentylenetetrazole-induced seizures at 30 mg/kg, ip after 0.5 hrs; type: functional, organism-based; set-up: dose 30 mg/kg; summary of the method: as §4
Mus musculus [12] = assay: Neurotoxicity in CF1 albino mouse assessed as motor impairment at 30 mg/kg, ip after 0.5 hrs; type: toxicity, organism-based; set-up: dose 30 mg/kg, route intraperitoneal; conditions: in vivo
Rattus norvegicus [13] = assay: Neurotoxicity in Sprague-Dawley rat assessed as motor impairment at 30 mg/kg, po after 0.25 to 4 hrs; conditions: in vivo
Mus musculus [14] = assay: Teratogenic effect in SWV mouse assessed as resorptions at 294 mg/kg, ip administered on morning of day 8 of gestation; type: toxicity, organism-based; set-up: dose 294 mg/kg, route intraperitoneal; conditions: in vivo; summary of the method: as §1
Mus musculus [15] = assay: Neurotoxicity in CF1 albino mouse assessed as motor impairment at 300 mg/kg, ip after 0.5 hrs; type: toxicity, organism-based; set-up: dose 300 mg/kg, route intraperitoneal; conditions: in vivo
Mus musculus [16] = assay: Teratogenic effect in SWV mouse assessed as fetuses with neural tube deffects at 486 mg/kg, ip administered on morning of day 8 of gestation; type: toxicity, organism-based; set-up: dose 486 mg/kg, route intraperitoneal; conditions: in vivo; summary of the method: as §2
Mus musculus [17] = assay: Anticonvulsant activity in CF1 albino mouse assessed as inhibition of subcutaneous pentylenetetrazole-induced seizures at 100 mg/kg, ip after 0.5 hrs; type: functional, organism-based; set-up: dose 100 mg/kg; summary of the method: as §4
Mus musculus [18] = assay: Anticonvulsant activity in CF1 albino mouse assessed as inhibition of maximal electroshock-induced seizures at 30 mg/kg, ip after 0.5 hrs; type: functional, organism-based; set-up: dose 30 mg/kg; summary of the method: as §3
Mus musculus [19] = assay: Teratogenic effect in SWV mouse assessed as live fetuses at 729 mg/kg, ip administered on morning of day 8 of gestation; type: toxicity, organism-based; set-up: dose 729 mg/kg, route intraperitoneal; conditions: in vivo; summary of the method: as §1
Rattus norvegicus [20] = assay: Anticonvulsant activity in Sprague-Dawley rat assessed as inhibition of maximal electroshock-induced seizures at 30 mg/kg, po after 2 hrs
Mus musculus [21] = assay: Anticonvulsant activity in CF1 albino mouse assessed as inhibition of maximal electroshock-induced seizures at 100 mg/kg, ip after 0.5 hrs; type: functional, organism-based; set-up: dose 100 mg/kg; summary of the method: as §3
Mus musculus [22] = assay: Teratogenic effect in SWV mouse assessed as fetuses with neural tube deffects at 729 mg/kg, ip administered on morning of day 8 of gestation; type: toxicity, organism-based; set-up: dose 729 mg/kg, route intraperitoneal; conditions: in vivo; summary of the method: as §2
Mus musculus [23] = assay: Anticonvulsant activity in CF1 albino mouse assessed as inhibition of subcutaneous pentylenetetrazole-induced seizures at 300 mg/kg, ip after 0.5 hrs; type: functional, organism-based; set-up: dose 300 mg/kg; summary of the method: as §4
Mus musculus [24] = assay: Teratogenic effect in SWV mouse assessed as live fetuses at 486 mg/kg, ip administered on morning of day 8 of gestation; type: toxicity, organism-based; set-up: dose 486 mg/kg, route intraperitoneal; conditions: in vivo; summary of the method: as §1
Mus musculus [25] = assay: Teratogenic effect in SWV mouse assessed as resorptions at 148 mg/kg, ip administered on morning of day 8 of gestation; type: toxicity, organism-based; set-up: dose 148 mg/kg, route intraperitoneal; conditions: in vivo; summary of the method: as §1
Mus musculus [26] = assay: Teratogenic effect in SWV mouse assessed as resorptions at 729 mg/kg, ip administered on morning of day 8 of gestation; type: toxicity, organism-based; set-up: dose 729 mg/kg, route intraperitoneal; conditions: in vivo; summary of the method: as §1
Mus musculus [27] = assay: Anticonvulsant activity in CF1 albino mouse assessed as inhibition of subcutaneous pentylenetetrazole-induced seizures at 100 mg/kg, ip after 4 hrs; type: functional, organism-based; set-up: dose 100 mg/kg; summary of the method: as §4
Mus musculus [28] = assay: Anticonvulsant activity in CF1 albino mouse assessed as inhibition of subcutaneous pentylenetetrazole-induced seizures at 300 mg/kg, ip after 4 hrs; type: functional, organism-based; set-up: dose 300 mg/kg; summary of the method: as §4
Rattus norvegicus [29] = species on record: Rattus norvegicus; assay: Protective index, ratio of TD50 for rat to ED50 for maximal electroshock-induced rat seizure model
Mus musculus [30] = assay: Neurotoxicity in CF1 albino mouse assessed as motor impairment at 30 mg/kg, ip after 4 hrs; type: toxicity, organism-based; set-up: dose 30 mg/kg, route intraperitoneal; conditions: in vivo
Mus musculus [31] = assay: Anticonvulsant activity in CF1 albino mouse assessed as inhibition of maximal electroshock-induced seizures at 100 mg/kg, ip after 4 hrs; type: functional, organism-based; set-up: dose 100 mg/kg; summary of the method: as §3
Mus musculus [32] = assay: Anticonvulsant activity in CF1 albino mouse assessed as inhibition of maximal electroshock-induced seizures at 300 mg/kg, ip after 4 hrs; type: functional, organism-based; set-up: dose 300 mg/kg; summary of the method: as §3
Rattus norvegicus [33] = assay: Anticonvulsant activity in Sprague-Dawley rat assessed as inhibition of maximal electroshock-induced seizures at 30 mg/kg, po after 4 hrs
Mus musculus [34] = assay: Neurotoxicity in CF1 albino mouse assessed as motor impairment at 100 mg/kg, ip after 4 hrs; type: toxicity, organism-based; set-up: dose 100 mg/kg, route intraperitoneal; conditions: in vivo
Mus musculus [35] = assay: Anticonvulsant activity in CF1 albino mouse assessed as inhibition of maximal electroshock-induced seizures at 30 mg/kg, ip after 4 hrs; type: functional, organism-based; set-up: dose 30 mg/kg; summary of the method: as §3
Mus musculus [36] = assay: Teratogenic effect in SWV mouse assessed as fetuses with neural tube deffects at 294 mg/kg, ip administered on morning of day 8 of gestation; type: toxicity, organism-based; set-up: dose 294 mg/kg, route intraperitoneal; conditions: in vivo; summary of the method: as §2

SMILES: CCC(CC)C(=O)Nc1ccc(S(N)(=O)=O)cc1
- Activity (Mus musculus [1]): Non-toxic
- Activity (Mus musculus [2]): Non-toxic
- Activity (Rattus norvegicus [3]): Active
- Activity (Mus musculus [4]): 52.1%
- Activity (Mus musculus [5]): 0.8%
- Activity (Mus musculus [6]): Active
- Activity (Mus musculus [7]): 84.2%
- ED50 (Rattus norvegicus [8]): 9.9 mg/kg
- Activity (Mus musculus [9]): 93.3%
- Activity (Mus musculus [10]): inactive
- Activity (Mus musculus [11]): inactive
- Activity (Mus musculus [12]): Non-toxic
- Activity (Rattus norvegicus [13]): Non-toxic
- Activity (Mus musculus [14]): 15.8%
- Activity (Mus musculus [15]): Non-toxic
- Activity (Mus musculus [16]): 25.9%
- Activity (Mus musculus [17]): inactive
- Activity (Mus musculus [18]): Active
- Activity (Mus musculus [19]): 46.8%
- Activity (Rattus norvegicus [20]): Active
- Activity (Mus musculus [21]): Active
- Activity (Mus musculus [22]): 20.3%
- Activity (Mus musculus [23]): inactive
- Activity (Mus musculus [24]): 47.9%
- Activity (Mus musculus [25]): 7.7%
- Activity (Mus musculus [26]): 53.2%
- Activity (Mus musculus [27]): inactive
- Activity (Mus musculus [28]): inactive
- Ratio TD50/ED50 (Rattus norvegicus [29]): >50.5
- Activity (Mus musculus [30]): Non-toxic
- Activity (Mus musculus [31]): Active
- Activity (Mus musculus [32]): Active
- Activity (Rattus norvegicus [33]): Active
- Activity (Mus musculus [34]): Non-toxic
- Activity (Mus musculus [35]): Active
- Activity (Mus musculus [36]): 4.5%
